Source: PubChem BioAssay
Rce1 inhib – blocks yeast Ras-converting enzyme. calls only. AID 2563. yeast membranes, quenched prenylated peptide cleavage fluorescence. Q03530. actives 0.27% (n = 290,000);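 active = fall in fluorescence gain of 50% or more versus controls, with final raw signal at or below 3038400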
Target sequence (Q03530 whole entry, looked up): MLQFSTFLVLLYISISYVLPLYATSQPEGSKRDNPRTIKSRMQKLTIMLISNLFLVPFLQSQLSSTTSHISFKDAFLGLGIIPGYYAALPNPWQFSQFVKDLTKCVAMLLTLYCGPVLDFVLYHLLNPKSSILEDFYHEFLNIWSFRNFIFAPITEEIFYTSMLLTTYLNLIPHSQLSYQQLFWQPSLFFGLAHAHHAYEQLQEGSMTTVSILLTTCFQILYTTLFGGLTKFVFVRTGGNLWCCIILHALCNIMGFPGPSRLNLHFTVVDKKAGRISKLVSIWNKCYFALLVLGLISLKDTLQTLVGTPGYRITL
VLA-4 inh – inhibition in a human VLA-4 binding assay; VLA-4 expressing cells, ligand binding flow cytometry; inhibition, % (about 7 µM as worked out from the volumes in the protocol); actives 0.2% (n = 330,000); AID 2557; in the data active = inhibition above about 50%
TAAR1 agonist – agonists of human TAAR1; Q96RJ0; CHO RD-HGA16 TAAR1, Fluo-8 calcium fluorescence; vehicle wells 0%, saturating PEA agonist 100%; activation, % at 3 µM; actives 0.99% (n = 360,000);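 active = activation above the mean activation of all test compounds in the run plus 3 SD, cut at about 38% in these data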
Target sequence (Q96RJ0 whole entry, looked up): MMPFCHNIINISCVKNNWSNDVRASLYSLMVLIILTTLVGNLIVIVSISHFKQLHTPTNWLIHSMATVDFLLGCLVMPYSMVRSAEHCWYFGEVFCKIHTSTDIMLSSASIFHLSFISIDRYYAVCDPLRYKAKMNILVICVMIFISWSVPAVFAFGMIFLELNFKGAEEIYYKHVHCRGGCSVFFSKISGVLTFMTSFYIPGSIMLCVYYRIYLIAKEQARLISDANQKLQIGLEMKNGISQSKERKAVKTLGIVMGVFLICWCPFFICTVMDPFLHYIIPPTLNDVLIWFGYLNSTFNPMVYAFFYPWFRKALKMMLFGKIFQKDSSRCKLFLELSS
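Benchmarks: low control DMSO, high control PEA (EC100); System: CHO RD-HGA16 cells carrying human TAAR1 plus Gα16; Detection: Fluo-8 fluorescence, 5 s baseline then 140 s kinetic read; Schedule: 17-24 h plating, Fluo-8 75 min 37 °C, 30 min RT; Read-out basis: % activation from peak over basal fluorescence ratio, DMSO-to-PEA scaled.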
Platelet DG rel – modulates dense granule release in human platelets. inhibition, %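 (compounds screened at 7.5 µM in platelet-rich plasma)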. AID 1663. human platelet-rich plasma, SFLLRN dense granule ATP release, luminescence. actives 0.22% (n = 300,000);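 active = mean replicate score, as percent of positive control, at or above 50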
TAAR1 antag – antagonists of human TAAR1; CHO RD-HGA16 TAAR1, Fluo-8 calcium fluorescence, antagonist; actives 1.5% (n = 360,000); Q96RJ0; inhibition, % at 3 µM;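 active = inhibition above a per-plate cutoff, the mean inhibition of test compounds on that plate plus 3 SD, cut at about 49% in these data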
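Test system: RD-HGA16 CHO cells with stable hTAAR1 and Gα16 / Probe or stimulus: EC80 β-phenethylamine stimulus / Times: seeding 17-24 h prior, 75-min 37 °C, 30-min RT dye loading / Detection: Fluo-8 calcium-sensitive fluorescence / Read-out basis: % inhibition scaled between DMSO and EC80 PEA controls / Repeats: singlicate, one well per test compound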
A number is an active result; n = inactive; x = no result given; + = active, no number. Shown are actives, neighbours in structure and some others; about 2.6% of the full set was active somewhere.

SMILES	Rce1 inhib	VLA-4 inh	TAAR1 agonist	Platelet DG rel	TAAR1 antag
Cc1nn(-c2ccccc2)c2nc(N)c(C(N)=O)cc12	+	n	n	n	n
C=CS(=O)(=O)N(Cc1ccccc1)[C@H](CO)CC(C)C	x	x	n	x	n
C[C@@H](NC(=O)c1nc[nH]c1C(=O)N1CCc2ccccc2C1)c1ccccc1	x	n	n	x	n
Cc1ccsc1/C=N/NC(=O)c1nnn(-c2nonc2N)c1C(C)C	+	n	n	n	n
Cc1ccc(-c2cc(C(=O)Nc3ccccc3C)c3ccccc3n2)o1	n	n	n	n	n
O=C(NCCc1ccc(F)cc1)C(=O)NCC1CCCN1S(=O)(=O)c1cccs1 (centres undefined)	n	n	n	n	60.8
COc1cccc(/C=C/C(=O)OCC(=O)c2c[nH]c3ccccc23)c1OC	n	n	n	n	54.2
Cc1ccc(/C=N/NC(=O)c2ccc(N(C)S(=O)(=O)c3ccccc3)cc2)cc1	x	n	n	n	n
O=C1NC[C@H](CCCCN2C[C@H](Cc3ccccc3)N(CCc3ccccc3)C(=O)C2=O)N(CCc2ccc(O)cc2)C1=O	x	x	n	x	n
CC(C)=CCC[C@H](C)C[C@@H]1Cc2[nH][nH]c(=O)c2[C@@H](c2ccc(F)cc2)O1	x	x	n	x	n
C[C@H]1CN([C@@H](C)CO)C(=O)c2cc(C#CC3CCCC3)cnc2O[C@H]1CN(C)C(=O)Cc1ccccn1	x	x	n	x	n
O=C(Oc1cccc2c(O)cccc12)c1ccco1	x	x	n	x	n
Cc1cccc(NS(=O)(=O)c2cc(C(=O)N3CCc4ccccc4C3)ccc2Cl)c1C	n	n	n	n	56
N#CC1=C(N)SC(N)=C(C#N)C1Cc1ccccc1	n	n	43	n	n
COC(=O)C1=C(C)NC2=C(C(=O)CCC2)C1c1ccc(-c2ccsc2C(=O)OC)o1 (centres undefined)	n	n	44.7	n	n
CCCCNc1c(-c2ccc(-c3ccc(C(C)=O)cc3)c(OC)c2)nc2cc(C)ccn12	x	n	n	x	55.6
O=c1[nH]c(C2CCN(S(=O)(=O)c3ccccc3C(F)(F)F)CC2)nc2c1nnn2Cc1cccc(F)c1	n	n	n	n	n
CCN(C[C@H]1N[C@@](Cc2ccccc2)(C(=O)OC)[C@H]2C(=O)N(C)C(=O)[C@@H]12)C(=O)c1ccccc1	x	n	n	x	n
COc1ccc(-n2nc(C(=O)NCC(=O)O)c3ccccc3c2=O)cc1	n	n	n	n	n
Cc1cc(OC(C)C(=O)NCc2ccccn2)c2c(C)c(C)c(=O)oc2c1 (centres undefined)	n	n	n	n	n
CCCCNc1c(-c2ccc(OC)c(SC3CCCCC3)c2)nc2ccc(C)cn12	x	n	n	x	85.2
Cc1ccc(-c2cc(C(=O)N3CC(C)CC(C)C3)c3ccccc3n2)o1 (centres undefined)	n	n	n	n	n
Cc1ccc(OCc2cc(C(=O)NCc3cc(F)ccc3C)no2)cn1	n	x	n	n	n
CCOc1ccc2nc(NC(=O)c3ccco3)sc2c1	n	n	n	50.2	n
CCOC(=O)c1sc(NC(=O)Nc2ccc(Cl)cc2)cc1C	n	n	n	n	82.5
SMILES	Rce1 inhib	VLA-4 inh	TAAR1 agonist	Platelet DG rel	TAAR1 antag
O=C(/C=C/Nc1ccc(Oc2ccccc2)cc1)c1ccco1	n	n	n	53.4	n
O=C(NNC(=O)c1ccc(O)c(Cl)c1)c1cccc(S(=O)(=O)N2CCOCC2)c1	+	n	n	n	n
COCc1cc(C)n(CC(=O)NCc2ccccc2)c(=O)c1C#N	+	n	n	n	n
CCOc1ccccc1C1C2C(=O)N(c3ccccc3)C(=O)C2ON1c1ccccc1 (centres undefined)	n	n	n	n	50
Cc1cc(C(=O)CN2C(=O)C(=O)N(Cc3ccccc3)C2=O)c(C)n1Cc1ccccc1	x	n	n	x	n
CN(C)S(=O)(=O)c1ccc(C(=O)NCC2CC2(Cl)Cl)cc1 (centres undefined)	n	n	n	n	n
N/C(=N\N=C\c1ccc(O)cc1)c1nonc1N	n	n	n	64.5	n
OC(CNC1CCCc2ccccc21)COc1c(Cl)cccc1Cl (centres undefined)	n	n	69	n	n
Cc1cc(C)cc(N(CC(=O)NC2CCCC2)C(=O)CCC(=O)Nc2nc(C)cs2)c1	n	n	43.3	n	n
CCCc1c(C(=O)N/N=C/c2sccc2C)nnn1-c1nonc1N	n	n	n	n	n
CN(CC(=O)Nc1cccc(F)c1)CC(=O)Nc1cccc(S(=O)(=O)N2CCCCC2)c1	x	n	n	x	n
Cc1c(NC(=S)NC(=O)Cc2ccccc2)cccc1C(=O)O	n	n	n	n	n
Cc1nc(SC(C(=O)c2ccccc2)c2ccccc2)nc2ccccc12 (centres undefined)	+	n	n	n	n
Cc1ccc(SCc2c(C(=O)N/N=C/c3ccncc3)nnn2-c2nonc2N)cc1	n	n	n	n	50
C=CCn1c(SCC)nc(O)cc1=O	n	n	n	n	n
CC1c2ccsc2CCN1S(=O)(=O)c1cccs1 (centres undefined)	n	n	n	n	n
COc1ccc(CCNC(=O)c2ccc(CSc3ccc(Cl)cc3)o2)cc1OC	x	x	n	x	66
O=C1/C(=C/c2ccccc2)CCc2ccc(Cl)nc21	x	x	n	x	n
O=C(Nc1ccccc1)c1ccccc1OCC(O)CN1C(=O)c2ccccc2S1(=O)=O (centres undefined)	n	n	n	n	65
Cc1cc(C(=O)N[C@H](c2ccccc2)[C@@]2(C)C[C@@H]2[C@@H](C)C(=O)Nc2ccc3ccccc3c2)no1	n	n	n	n	53
Nc1nnnn1CC(=O)N/N=C/c1cccs1	n	n	n	n	n
O=C(COC(=O)c1ccc(S(=O)(=O)N2CCCC2)cc1)Nc1ccccc1	x	n	n	x	n
CCc1ccc(OCCCC(=O)NCc2ccco2)cc1	n	n	n	n	n
COc1ccc(O)c(/C=N/Nc2nc3ccccc3[nH]2)c1	n	n	42.0	n	n
CCCCOc1ccc(C(=O)Nn2c(-c3cccs3)nc3ccccc3c2=O)cc1	+	n	n	n	n
SMILES	Rce1 inhib	VLA-4 inh	TAAR1 agonist	Platelet DG rel	TAAR1 antag
Cc1ccc(NC(=O)c2ccc3nsnc3c2)c(C)c1	n	n	n	n	n
CCOC(=O)c1ccc(S(=O)(=O)N2CCN(C(=O)C3CSC4(C)CCC(=O)N34)CC2)cc1 (centres undefined)	x	n	n	x	n
COCCn1cc(C(=O)NCCN(C)C)c2c3ccccc3n(C)c2c1=O	+	n	n	n	n
CCOC(=O)C1(Cc2cccc(OC)c2)CCN(CC=C(C)C)CC1	n	n	n	57.4	n
N#Cc1nc(-c2ccco2)oc1N1CCN(C(c2ccccc2)c2ccccc2)CC1	+	n	n	n	n
COc1ccc2[nH]c3c(c2c1)CCN1C(=O)N([C@@H](C)C(=O)NCc2ccc(C)cc2)C(=O)[C@]31C	n	n	n	n	n
CCCCCCC[C@@H](C/C=C/CCC(=O)N(C)C/C(=C/Cl)C/C(=C\C(=O)N1C[C@H](O)CC1=O)OC)OC	x	n	n	x	50
CCNC(=O)C1CCCN(C(=O)c2ccc3ccccc3c2)CC1 (centres undefined)	x	x	n	x	n
Cc1cc(C)cc(N/C(N)=N/c2nc(C)cc(C)n2)c1	n	n	39.1	n	n
COc1ccc(C(C)NCCC(c2ccc(OC(C)C)cc2)c2ccccc2OC)cc1 (centres undefined)	n	n	44.4	n	n
